From ChEMBL document CHEMBL1275598, “In vitro activity of ceftaroline against community-associated methicillin-resistant, vancomycin-intermediate, vancomycin-resistant, and daptomycin-nonsusceptible Staphylococcus aureus isolates” (2010)
In brackets after ≈: the same amount, converted by molar mass.

Tests used:
Format in all cases: functional
[1] = tested on: Staphylococcus aureus; experiment: Bactericidal activity against community-acquired methicillin-resistant Staphylococcus aureus assessed as antibiotic concentration that reduced the number of viable cells by =>99.9% by colony count method; conditions: for MBC: Staphylococcus aureus
In short: (§1)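 MBC per CLSI following microdilution in cation-adjusted Mueller-Hinton broth. Defined as the concentration giving ≥99.9% reduction in viable cells, judged from colony counts of the growth control well against Pearson rejection-value tables. CA-MRSA isolates were hospital patients' isolates with positive MRSA culture within 48 h of admission.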

[2] = tested on: Staphylococcus aureus; experiment: Bactericidal activity against vancomycin-resistant Staphylococcus aureus assessed as antibiotic concentration that reduced the number of viable cells by =>99.9% by colony count method; conditions: for MBC: Staphylococcus aureus; in short: as §1
[3] = tested on: Staphylococcus aureus; experiment: Antimicrobial activity against vancomycin intermediate Staphylococcus aureus NRS-118 expressing SCCmec type 1 element by microdilution method
In short: (§2)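 MIC by broth microdilution in cation-adjusted Mueller-Hinton broth, following CLSI guidelines; antibiotic powders reconstituted per CLSI. Read visually as the lowest drug concentration well with no visible growth. S. aureus ATCC 29213 and E. faecalis ATCC 29212 served as control strains. CA-MRSA: hospital patients culture-positive within 48 h of admission. DNSSA: patient blood isolates. VISA: obtained from the NARSA program.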

[4] = tested on: Staphylococcus aureus; experiment: Antimicrobial activity against vancomycin intermediate Staphylococcus aureus NRS-402 expressing SCCmec type 2 element by microdilution method; in short: as §2
[5] = tested on: Staphylococcus aureus; experiment: Antimicrobial activity against vancomycin-intermediate Staphylococcus aureus assessed as susceptible isolates by microdilution method
In short: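 CLSI broth microdilution in cation-adjusted Mueller-Hinton broth. MIC is the lowest concentration well with no visible growth, read by eye. Isolates were classed susceptible from CLSI breakpoints. S. aureus ATCC 29213 and E. faecalis ATCC 29212 were used as MIC control strains.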

[6] = tested on: Staphylococcus aureus; experiment: Antimicrobial activity against vancomycin resistant Staphylococcus aureus VRS-7 expressing SCCmec element by microdilution method
In short: (§3)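 Broth microdilution per CLSI in cation-adjusted Mueller-Hinton broth. Antibiotic powders were reconstituted per CLSI. The MIC was read visually as the lowest drug concentration with no visible growth. S. aureus ATCC 29213 and E. faecalis ATCC 29212 served as control strains. VISA and VRSA isolates came from the NARSA program.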

[7] = tested on: Staphylococcus aureus; experiment: Antimicrobial activity against vancomycin intermediate Staphylococcus aureus NRS-19 expressing SCCmec type 2 element by microdilution method; in short: as §2
[8] = tested on: Staphylococcus aureus; experiment: Antimicrobial activity against daptomycin-nonsusceptible Staphylococcus aureus assessed as susceptible isolates by microdilution method
In short: (§4)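 MICs by CLSI broth microdilution in cation-adjusted Mueller-Hinton broth, read visually as the lowest concentration with no visible growth. Percentages of susceptible or resistant isolates assigned using CLSI breakpoints. Isolates: CA-MRSA (n = 92, positive within 48 h of admission) and DNSSA (n = 7, blood).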

[9] = tested on: Staphylococcus aureus; experiment: Antimicrobial activity against vancomycin intermediate Staphylococcus aureus NRS-26 expressing SCCmec type 2 element by microdilution method; in short: as §2
[10] = tested on: Staphylococcus aureus; experiment: Antimicrobial activity against vancomycin-resistant Staphylococcus aureus by microdilution method; in short: as §3
[11] = tested on: Staphylococcus aureus; experiment: Antimicrobial activity against vancomycin intermediate Staphylococcus aureus NRS-27 expressing SCCmec type 2 element by microdilution method; in short: as §2
[12] = tested on: Staphylococcus aureus; experiment: Antimicrobial activity against vancomycin-intermediate Staphylococcus aureus by microdilution method; in short: as §3
[13] = tested on: Staphylococcus aureus; experiment: Bactericidal activity against vancomycin-intermediate Staphylococcus aureus assessed as antibiotic concentration that reduced the number of viable cells by =>99.9% by colony count method; conditions: for MBC: Staphylococcus aureus
In short: (§5)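 MBC per CLSI guidelines. It was taken as the antibiotic concentration giving ≥99.9% reduction in viable cells, based on colony counts from the growth control well and rejection values from Pearson's tables.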

[14] = tested on: Staphylococcus aureus; experiment: Antimicrobial activity against vancomycin intermediate Staphylococcus aureus NRS-22 expressing SCCmec type 2 element by microdilution method; in short: as §2
[15] = tested on: Staphylococcus aureus; experiment: Antimicrobial activity against vancomycin resistant Staphylococcus aureus VRS-9 expressing SCCmec type 2 element by microdilution method; in short: as §3
[16] = tested on: Staphylococcus aureus; experiment: Antimicrobial activity against vancomycin resistant Staphylococcus aureus VRS-8 expressing SCCmec element by microdilution method; in short: as §3
[17] = tested on: Staphylococcus aureus; experiment: Antimicrobial activity against vancomycin intermediate Staphylococcus aureus NRS-68 expressing SCCmec type 2 element by microdilution method; in short: as §2
[18] = tested on: Staphylococcus aureus; experiment: Antimicrobial activity against vancomycin intermediate Staphylococcus aureus NRS-403 expressing SCCmec type 2 element by microdilution method; in short: as §2
[19] = tested on: Staphylococcus aureus; experiment: Bactericidal activity against daptomycin-nonsusceptible Staphylococcus aureus assessed as antibiotic concentration that reduced the number of viable cells by =>99.9% by colony count method; in short: as §5
[20] = tested on: Staphylococcus aureus; experiment: Antimicrobial activity against community-acquired methicillin-resistant Staphylococcus aureus by microdilution method; in short: as §2
[21] = tested on: Staphylococcus aureus; experiment: Antimicrobial activity against vancomycin intermediate Staphylococcus aureus NRS-73 expressing SCCmec type 4d element by microdilution method; in short: as §2
[22] = tested on: Staphylococcus aureus; experiment: Antimicrobial activity against vancomycin intermediate Staphylococcus aureus NRS-17 expressing SCCmec type 2 element by microdilution method; in short: as §2
[23] = tested on: Staphylococcus aureus; experiment: Antimicrobial activity against daptomycin-nonsusceptible Staphylococcus aureus by microdilution method; in short: as §2
[24] = tested on: Staphylococcus aureus; experiment: Antimicrobial activity against vancomycin resistant Staphylococcus aureus VRS-10 expressing SCCmec type 2 element by microdilution method; in short: as §3
[25] = tested on: Staphylococcus aureus; experiment: Antimicrobial activity against vancomycin resistant Staphylococcus aureus VRS-1 expressing SCCmec type 2 element by microdilution method; in short: as §3
[26] = tested on: Staphylococcus aureus; experiment: Antimicrobial activity against community-acquired methicillin-resistant Staphylococcus aureus assessed as susceptible isolates by microdilution method; in short: as §4
[27] = tested on: Staphylococcus aureus; experiment: Antimicrobial activity against vancomycin resistant Staphylococcus aureus VRS-6 expressing SCCmec type 2 element by microdilution method; in short: as §3
[28] = tested on: Staphylococcus aureus; experiment: Antimicrobial activity against vancomycin resistant Staphylococcus aureus VRS-4 expressing SCCmec type 4 element by microdilution method; in short: as §3
[29] = tested on: Staphylococcus aureus; experiment: Antimicrobial activity against vancomycin resistant Staphylococcus aureus VRS-3 expressing SCCmec type 4 element by microdilution method; in short: as §3
[30] = tested on: Staphylococcus aureus; experiment: Antimicrobial activity against community-acquired methicillin-resistant Staphylococcus aureus assessed as resistant isolates by microdilution method; in short: as §4
[31] = tested on: Staphylococcus aureus; experiment: Antimicrobial activity against vancomycin resistant Staphylococcus aureus VRS-2 expressing SCCmec type 2 element by microdilution method; in short: as §3
[32] = tested on: Staphylococcus aureus; experiment: Antimicrobial activity against vancomycin-intermediate Staphylococcus aureus assessed as resistant isolates by microdilution method
In short: (§6)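 CLSI broth microdilution MICs in cation-adjusted Mueller-Hinton broth, read visually as the lowest concentration with no visible growth. Percent of isolates classed susceptible or resistant was assigned using CLSI breakpoints.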

[33] = tested on: Staphylococcus aureus; experiment: Antimicrobial activity against daptomycin-nonsusceptible Staphylococcus aureus assessed as resistant isolates by microdilution method; in short: as §4
[34] = tested on: Staphylococcus aureus; experiment: Antimicrobial activity against vancomycin intermediate Staphylococcus aureus NRS-3 expressing SCCmec type 2 element by microdilution method; in short: as §2
[35] = tested on: Staphylococcus aureus; experiment: Antimicrobial activity against vancomycin resistant Staphylococcus aureus VRS-5 expressing SCCmec type 2 element by microdilution method; in short: as §3
[36] = tested on: Staphylococcus aureus; experiment: Antimicrobial activity against vancomycin-resistant Staphylococcus aureus assessed as susceptible isolates by microdilution method; in short: as §6
[37] = tested on: Staphylococcus aureus; experiment: Antimicrobial activity against vancomycin-resistant Staphylococcus aureus assessed as resistant isolates by microdilution method; in short: as §6
[38] = tested on: Staphylococcus aureus; experiment: Antimicrobial activity against vancomycin intermediate Staphylococcus aureus NRS-404 expressing SCCmec type 2 element by microdilution method; in short: as §2

SMILES: CC(=O)NC[C@H]1CN(c2ccc(N3CCOCC3)c(F)c2)C(=O)O1 [LINEZOLID]
- MBC [1]: > 4 µg/mL
- MBC [2]: > 8 µg/mL
- MIC [3]: 1 µg/mL (≈ 2.96 µM)
- MIC [4]: 0.5 µg/mL (≈ 1.48 µM)
- Activity [5]: 100%
- MIC [6]: 1 µg/mL (≈ 2.96 µM)
- MIC [7]: 1 µg/mL (≈ 2.96 µM)
- Activity [8]: 100%
- MIC [9]: 1 µg/mL (≈ 2.96 µM)
- MIC50 [10]: 2 µg/mL (≈ 5.93 µM)
- MIC90 [10]: 2 µg/mL (≈ 5.93 µM)
- MIC [11]: 1 µg/mL (≈ 2.96 µM)
- MIC50 [12]: 2 µg/mL (≈ 5.93 µM)
- MIC90 [12]: 2 µg/mL (≈ 5.93 µM)
- MBC50 [13]: 4 µg/mL (≈ 11.9 µM)
- MBC90 [13]: >8 µg/mL
- MBC [13]: > 1 µg/mL
- MIC [14]: 1 µg/mL (≈ 2.96 µM)
- MIC [15]: 1 µg/mL (≈ 2.96 µM)
- MIC [16]: 1 µg/mL (≈ 2.96 µM)
- MIC [17]: 1 µg/mL (≈ 2.96 µM)
- MIC [18]: 1 µg/mL (≈ 2.96 µM)
- MBC50 [19]: >8 µg/mL
- MIC50 [20]: 2 µg/mL (≈ 5.93 µM)
- MIC90 [20]: 2 µg/mL (≈ 5.93 µM)
- MIC [21]: 1 µg/mL (≈ 2.96 µM)
- MIC [22]: 1 µg/mL (≈ 2.96 µM)
- MIC [23]: 1 µg/mL (≈ 2.96 µM)
- MIC50 ([23]; Staphylococcus aureus): 2 µg/mL (≈ 5.93 µM)
- MIC ([23]; Staphylococcus aureus, read-out: MIC): 1.48 µg/mL (≈ 4.39 µM)

SMILES: CN[C@H](CC(C)C)C(=O)N[C@H]1C(=O)N[C@@H](CC(N)=O)C(=O)N[C@H]2C(=O)N[C@H]3C(=O)N[C@H](C(=O)N[C@H](C(=O)O)c4cc(O)cc(O)c4-c4cc3ccc4O)[C@H](O)c3ccc(c(Cl)c3)Oc3cc2cc(c3O[C@@H]2O[C@H](CO)[C@@H](O)[C@H](O)[C@H]2O[C@H]2C[C@](C)(N)[C@H](O)[C@H](C)O2)Oc2ccc(cc2Cl)[C@H]1O [VANCOMYCIN]
- MBC50 [1]: 1 µg/mL (≈ 0.69 µM)
- MBC90 [1]: 1 µg/mL (≈ 0.69 µM)
- MBC [1]: 0.5 µg/mL (≈ 0.345 µM)
- MIC [24]: > 64 µg/mL
- MIC [25]: > 64 µg/mL
- Activity [26]: 100%
- MBC50 [2]: >64 µg/mL
- MBC90 [2]: >64 µg/mL
- MBC [2]: > 64 µg/mL
- MIC [3]: 8 µg/mL (≈ 5.52 µM)
- MIC [4]: 8 µg/mL (≈ 5.52 µM)
- MIC [27]: > 64 µg/mL
- Activity [5]: 13%
- MIC [28]: > 64 µg/mL
- MIC [29]: 32 µg/mL (≈ 22.1 µM)
- MIC [6]: > 64 µg/mL
- Activity [8]: 100%
- Activity [30]: 0%
- MIC [31]: 32 µg/mL (≈ 22.1 µM)
- MIC50 [10]: > 64 µg/mL
- MIC90 [10]: > 64 µg/mL
- Activity [32]: 0%
- Activity [33]: 0%
- MIC50 [12]: 4 µg/mL (≈ 2.76 µM)
- MIC90 [12]: 8 µg/mL (≈ 5.52 µM)
- MIC [34]: 8 µg/mL (≈ 5.52 µM)
- MBC50 [13]: 4 µg/mL (≈ 2.76 µM)
- MBC90 [13]: 8 µg/mL (≈ 5.52 µM)
- MBC [13]: 1 µg/mL (≈ 0.69 µM)
- MIC [35]: > 64 µg/mL
- MIC [15]: > 64 µg/mL
- MIC [16]: > 64 µg/mL
- Activity [36]: 0%
- MBC50 [19]: 2 µg/mL (≈ 1.38 µM)
- MBC ([19]; Staphylococcus aureus, read-out: MBC): 2 µg/mL (≈ 1.38 µM)
- Activity [37]: 100%
- MIC50 [20]: 1 µg/mL (≈ 0.69 µM)
- MIC90 [20]: 1 µg/mL (≈ 0.69 µM)
- MIC [38]: 8 µg/mL (≈ 5.52 µM)
- MIC [22]: 8 µg/mL (≈ 5.52 µM)
- MIC50 ([23]; Staphylococcus aureus): 2 µg/mL (≈ 1.38 µM)
